Tests used:
[1] = test system: Line 1 (L1) tau transgenic mice; assay: Problem-solving task in the water maze; assay type: in vivo, mouse
In short: (§1)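 Mice aged 5 months (L1 and WT) received 15 or 45 mg/kg by oral gavage for 5 weeks (Monday–Friday), with dosing continued during testing 1 h before the first trial. Cued training lasted 4 days at 4 trials/day in a 1.5 m pool with water at 21±1°C, curtains drawn and a flagged platform moved daily among 20 sites. Each trial allowed 60 s, with a 2 s stay and a 10-min intertrial interval. Path length and swim speed were video-tracked.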

[2] = test system: wild-type (WT) control mice; assay: Visible platform task in the water maze, WT mice; assay type: in vivo, mouse
In short: as §1

[3] = Body weight over 8 weeks of oral treatment, L1 and WT mice; assay type: in vivo, mouse; settings: over 8 weeks of oral administration; identical in WT and L1 cohorts; drug exposure did not differ from vehicle
aggregated tau in Line 1 = aggregated tau in Line 1 (Homo sapiens, UniProt P10636); assay: Immunohistochemical counts of tau-reactive neurons; assay type: in vivo, mouse; settings: L1 mice, 45 mg/kg oral, 19 days
In short: (§2)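 Separate histology cohorts were killed by Euthatal overdose 1 h after the last dose. Brains were removed, paraformaldehyde-fixed and paraffin-embedded. Sixteen 3-μm sections per brain were stained together with WT, L1 and L66 controls, using mAb 7/51 (hybridoma supernatant 1:300) with HRP anti-mouse detection and haematoxylin counterstain. Tau-reactive neurons were counted by region, expressed as ln(count+1) and as percentage reduction versus zero dose.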

aggregated tau in L66 = aggregated tau in L66 (Homo sapiens, UniProt P10636, G652D/P618S); assay: Immunohistochemical counts of tau-reactive neurons; assay type: in vivo, mouse; settings: L66 heterozygous, 8–9 months, MTC 45 mg/kg (35.1 mg MT/kg), 3 weeks
In short: as §2

[4] = test system: Line 66 (L66) tau transgenic mice; assay: RotaRod motor performance and motor learning, L66 mice; assay type: in vivo, mouse
In short: (§3)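 On a four-lane rat RotaRod, pretreatment trials in week 1 were used for cohort matching. Mice then received 2 weeks of daily oral dosing (Monday–Sunday, 08.00–10.00 h): L66 at 5, 15 or 45 mg/kg, WT at 45 mg/kg only. Post-treatment training in week 4 continued dosing 1 h before the first trial. Time to fall was recorded over 12 trials. Learning was scored as trial 12 minus trial 1, and memory as pretreatment versus post-treatment trial 1.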

[5] = test system: wild-type (WT) control mice; assay: RotaRod motor performance, WT mice; assay type: in vivo, mouse; settings: 45 mg/kg oral
In short: as §3

[6] = Measurement of methylthioninium levels in the brain of L66 mice; assay type: in vivo, mouse
[7] = Body weight during 19-day treatment, L66 and WT mice; assay type: in vivo, mouse; settings: 5–45 mg/kg oral, 19 days, LMTX in this case LMTB
L1 mice = assay: Behavioural reactions observed on treatment, L1 histology cohorts; assay type: in vivo, mouse; settings: 75 mg/kg oral, transient
[8] = test system: Alzheimer's disease patients; settings: AD of mild or moderate severity, 24 weeks; ref Wischik et al., 2015; cited from earlier work
[9] = test system: mitochondrial β-oxidation; settings: ref Visarius et al., 1997; cited from earlier work

aggregated tau in Line 1, sequence (P10636 613-707): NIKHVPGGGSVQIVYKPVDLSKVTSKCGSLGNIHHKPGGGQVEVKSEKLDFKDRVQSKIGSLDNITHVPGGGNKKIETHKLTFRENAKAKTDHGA
aggregated tau in L66, sequence (P10636 1-441 isoform P10636-8 P301S/G335D): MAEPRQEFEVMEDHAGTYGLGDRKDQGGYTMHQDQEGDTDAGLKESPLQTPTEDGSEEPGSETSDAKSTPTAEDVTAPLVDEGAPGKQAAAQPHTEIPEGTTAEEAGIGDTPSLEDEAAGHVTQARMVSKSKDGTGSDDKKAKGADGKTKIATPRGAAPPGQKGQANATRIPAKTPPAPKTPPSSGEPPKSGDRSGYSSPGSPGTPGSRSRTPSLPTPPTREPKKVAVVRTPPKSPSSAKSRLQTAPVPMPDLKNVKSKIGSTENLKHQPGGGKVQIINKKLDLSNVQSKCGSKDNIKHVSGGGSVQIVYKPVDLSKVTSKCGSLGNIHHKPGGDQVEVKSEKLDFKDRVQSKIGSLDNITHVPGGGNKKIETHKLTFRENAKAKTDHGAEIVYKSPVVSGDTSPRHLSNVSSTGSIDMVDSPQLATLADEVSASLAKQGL

Substance: 3,7-bis(dimethylamino)phenothiazin-5-ylium chloride [MTC]
- effect on swim speed ([1]; L1 and WT mice, 15 and 45 mg/kg oral, visible platform task): did not alter the velocity
- effect on mean number of trials to criterion (three spatial problems) ([1]; L1 mice, 15 mg/kg oral): longer training required to meet criterion
- effect on mean number of trials to criterion (three spatial problems) ([1]; L1 mice, 45 mg/kg oral): impairment was reversed
- effect on path length to visible platform ([1]; L1 mice, 15 and 45 mg/kg oral, 4 days cued training): No drug effect
- dose required to produce benefit in spatial problem-solving water maze task ([1]; L1 mice, oral, 8 weeks, dose as weight of compound): 45 mg/kg
- effect on path length to visible platform ([2]; 15 mg/kg oral): improvement
- effect on path length to visible platform ([2]; 45 mg/kg oral): did not differ from controls
- weight loss [3]: 15–20%
- reduction in tau-reactive neurons, subiculum (aggregated tau in Line 1): 83%
- percentage reduction in counts compared with zero dose, mean over region (aggregated tau in L66): 44%
- effect on post-treatment RotaRod performance vs vehicle ([4]; 5 mg/kg oral): significant benefit
- effect on post-treatment RotaRod performance vs vehicle ([4]; 15 mg/kg oral): significant benefit
- effect on motor learning (difference between trial 1 and trial 12) ([4]; all doses (5, 15, 45 mg/kg)): full recovery of motor learning
- lowest effective dose, correction of motor learning on RotaRod ([4]; oral, 19 days (5 mg/kg of compound)): 4 mg MT/kg
- effect on post-treatment RotaRod performance vs vehicle [5]: did not affect the performance
- brain MT concentration with evidence of plateauing of RotaRod performance ([6]; 5 or 15 mg/kg, LMTX in this case LMTB): 0.6 mmol/L
- mean brain concentration of total MT ([6]; lowest effective dose (4 mg MT/kg), oral): 150 ± 10 nM
- effect on body weight compared with vehicle controls [7]: dose-dependent weight loss
- behavioural reactions (L1 mice): hunched posture, low activity, piloerection
- minimum effective dose at clinical and molecular imaging endpoints [8]: 138 mg MT/day
- concentration for enhancement of mitochondrial β-oxidation [9]: 0.3 µmol/L

— paper PMC4416029 (Behavioural Pharmacology, 2015)
